Data published in ChEMBL document CHEMBL1649560, “Beta-lactamase-mediated beta-lactam resistance in Campylobacter species: prevalence of Cj0299 (bla OXA-61) and evidence for a novel beta-Lactamase in C. jejuni” (2009).
≈ marks a conversion by molar mass, not a printed value.

Assays:
Assay type in all cases: functional
Campylobacter coli [1] = assay: Antibacterial activity against Campylobacter coli by NCCLS agar doubling dilution method
Summary of the method: (§1)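 MICs by agar doubling dilution following the NCCLS (CLSI) Campylobacter Working Group procedure, applied to ampicillin- and amoxicillin-resistant isolates from UK chicken flocks (2000–2006). C. jejuni NCTC 11168 and C. coli NCTC 11366 served as control strains. Resistance was called at an ampicillin cutoff of 8 μg/ml. Other agents were judged against Enterobacteriaceae guidelines (BSAC, CLSI).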

Campylobacter jejuni [2] = assay: Antibacterial activity against Campylobacter jejuni isolate P338 harboring blaOXA-61::cat gene by NCCLS agar doubling dilution method
Summary of the method: (§2)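 Agar doubling dilution MICs (NCCLS/CLSI Campylobacter Working Group method) against Cj0299-inactivated mutants. Mutants were made by transforming the C. jejuni isolate with pCI and selecting on Mueller-Hinton agar with 10 μg/ml chloramphenicol for 3–5 days. Chromosomal insertion was confirmed by PCR with Cj0299 and cat primers.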

Campylobacter jejuni [3] = assay: Antibacterial activity against Campylobacter jejuni by NCCLS agar doubling dilution method; summary of the method: as §1
Campylobacter jejuni [4] = assay: Antibacterial activity against bla gene-negative and nitrocefin reaction-negative beta-lactamase harboring Campylobacter jejuni isolate P835 by NCCLS agar doubling dilution method
Summary of the method: (§3)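 MICs of β-lactams by agar doubling dilution following the NCCLS (CLSI) Campylobacter Working Group procedure, with C. jejuni NCTC 11168 and C. coli NCTC 11366 as controls. Isolates were from UK poultry flocks. β-Lactamase status was set by Cj0299 PCR (281-bp amplimer) and by a nitrocefin colour change of sonicated lysate within 5 min, or within 30 min on repeat.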

Campylobacter jejuni [5] = assay: Antibacterial activity against Campylobacter jejuni isolate P270 harboring blaOXA-61::cat gene by NCCLS agar doubling dilution method
Campylobacter jejuni [6] = assay: Antibacterial activity against bla gene-positive and nitrocefin reaction-positive beta-lactamase harboring Campylobacter jejuni isolate P1093 by NCCLS agar doubling dilution method; summary of the method: as §3
Campylobacter jejuni [7] = assay: Antibacterial activity against bla gene-positive and nitrocefin reaction-negative beta-lactamase harboring Campylobacter jejuni isolate P1698 by NCCLS agar doubling dilution method; summary of the method: as §3
Campylobacter jejuni [8] = assay: Antibacterial activity against bla gene-positive and nitrocefin reaction-positive beta-lactamase harboring Campylobacter jejuni isolate P286 by NCCLS agar doubling dilution method
Summary of the method: (§4)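 MICs by agar doubling dilution per the NCCLS (now CLSI) Campylobacter Working Group method. Isolates came from UK chicken flocks (feces, ceca or farm environment), 2000–2006. C. jejuni NCTC 11168 and C. coli NCTC 11366 served as control strains. The ampicillin resistance cutoff was 8 μg/ml; BSAC/CLSI Enterobacteriaceae guidelines were used for other agents.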

Campylobacter jejuni [9] = assay: Antibacterial activity against bla gene-negative and nitrocefin reaction-positive beta-lactamase harboring Campylobacter jejuni isolate P843 by NCCLS agar doubling dilution method; summary of the method: as §3
Campylobacter jejuni [10] = assay: Antibacterial activity against bla gene-negative and nitrocefin reaction-negative beta-lactamase harboring Campylobacter jejuni isolate P850 by NCCLS agar doubling dilution method; summary of the method: as §3
Campylobacter jejuni [11] = assay: Antibacterial activity against bla gene-positive and nitrocefin reaction-positive beta-lactamase harboring Campylobacter jejuni isolate P338 by NCCLS agar doubling dilution method; summary of the method: as §4
Campylobacter jejuni [12] = assay: Antibacterial activity against bla gene-positive and nitrocefin reaction-positive beta-lactamase harboring Campylobacter jejuni isolate P790 by NCCLS agar doubling dilution method; summary of the method: as §4
Campylobacter jejuni [13] = assay: Antibacterial activity against bla gene-positive and nitrocefin reaction-positive beta-lactamase harboring Campylobacter jejuni isolate P285 by NCCLS agar doubling dilution method; summary of the method: as §4
Campylobacter jejuni [14] = assay: Antibacterial activity against bla gene-positive and nitrocefin reaction-positive beta-lactamase harboring Campylobacter jejuni isolate P1650 by NCCLS agar doubling dilution method; summary of the method: as §3
Campylobacter jejuni [15] = assay: Antibacterial activity against bla gene-positive and nitrocefin reaction-positive beta-lactamase harboring Campylobacter jejuni isolate P1618 by NCCLS agar doubling dilution method; summary of the method: as §3
Campylobacter jejuni [16] = assay: Antibacterial activity against bla gene-positive and nitrocefin reaction-positive beta-lactamase harboring Campylobacter jejuni isolate P1730 by NCCLS agar doubling dilution method; summary of the method: as §4
Campylobacter coli [17] = assay: Antibacterial activity against bla-positive and beta-lactamase-weakly positive Campylobacter coli isolate P1627 by NCCLS agar doubling dilution method; summary of the method: as §4
Campylobacter jejuni [18] = assay: Antibacterial activity against bla gene-positive and nitrocefin reaction-positive beta-lactamase harboring Campylobacter jejuni isolate P316 by NCCLS agar doubling dilution method; summary of the method: as §4
Campylobacter coli [19] = assay: Antibacterial activity against bla gene-positive and nitrocefin reaction-positive beta-lactamase harboring Campylobacter coli isolate P321 by NCCLS agar doubling dilution method; summary of the method: as §3
Campylobacter jejuni [20] = assay: Antibacterial activity against bla gene-negative and nitrocefin reaction-negative beta-lactamase harboring Campylobacter jejuni isolate P1962 by NCCLS agar doubling dilution method; summary of the method: as §3
Campylobacter jejuni [21] = assay: Antibacterial activity against bla gene-negative and nitrocefin reaction-positive beta-lactamase harboring Campylobacter jejuni isolate P854 by NCCLS agar doubling dilution method; summary of the method: as §3
Campylobacter jejuni [22] = assay: Antibacterial activity against bla gene-positive and nitrocefin reaction-negative beta-lactamase harboring Campylobacter jejuni NCTC 11168 by NCCLS agar doubling dilution method; summary of the method: as §3
Campylobacter jejuni [23] = assay: Antibacterial activity against bla gene-positive and nitrocefin reaction-negative beta-lactamase harboring Campylobacter jejuni isolate P1699 by NCCLS agar doubling dilution method; summary of the method: as §3
Campylobacter coli [24] = assay: Antibacterial activity against bla gene-positive and nitrocefin reaction-positive beta-lactamase harboring Campylobacter coli isolate P1826 by NCCLS agar doubling dilution method; summary of the method: as §3
Campylobacter jejuni [25] = assay: Antibacterial activity against bla gene-positive and nitrocefin reaction-positive beta-lactamase harboring Campylobacter jejuni isolate P305 by NCCLS agar doubling dilution method; summary of the method: as §4
Campylobacter jejuni [26] = assay: Antibacterial activity against Campylobacter jejuni isolate P1093 harboring blaOXA-61::cat gene by NCCLS agar doubling dilution method; summary of the method: as §2

CO/N=C(\C(=O)N[C@@H]1C(=O)N2C(C(=O)O)=C(COC(N)=O)CS[C@H]12)c1ccco1 [CEFUROXIME] was tested, and the MIC50 (Campylobacter coli [1]) was 128 µg/mL (≈ 302 µM), the MIC90 (Campylobacter coli [1]) was 256 µg/mL (≈ 603 µM) and the MIC (Campylobacter jejuni [2]) was 128 µg/mL (≈ 302 µM). It also gave an MIC50 (Campylobacter jejuni [3]) of 128 µg/mL (≈ 302 µM), an MIC90 (Campylobacter jejuni [3]) of 128 µg/mL (≈ 302 µM) and an MIC (Campylobacter jejuni [4]) of 64 µg/mL (≈ 151 µM). It also gave an MIC (Campylobacter jejuni [5]) of 64 µg/mL (≈ 151 µM), an MIC (Campylobacter jejuni [6]) of 128 µg/mL (≈ 302 µM) and an MIC (Campylobacter jejuni [7]) of 64 µg/mL (≈ 151 µM). It also gave an MIC (Campylobacter jejuni [8]) of 128 µg/mL (≈ 302 µM), an MIC (Campylobacter jejuni [9]) of 64 µg/mL (≈ 151 µM) and an MIC (Campylobacter jejuni [10]) of 128 µg/mL (≈ 302 µM). The MIC (Campylobacter jejuni [11]) was 128 µg/mL (≈ 302 µM), the MIC (Campylobacter jejuni [12]) was 64 µg/mL (≈ 151 µM) and the MIC (Campylobacter jejuni [13]) was 128 µg/mL (≈ 302 µM). It also gave an MIC (Campylobacter jejuni [14]) of 128 µg/mL (≈ 302 µM), an MIC (Campylobacter jejuni [15]) of 256 µg/mL (≈ 603 µM) and an MIC (Campylobacter jejuni [16]) of 128 µg/mL (≈ 302 µM). It also gave an MIC (Campylobacter coli [17]) of 64 µg/mL (≈ 151 µM), an MIC (Campylobacter jejuni [18]) of 64 µg/mL (≈ 151 µM) and an MIC (Campylobacter coli [19]) of 64 µg/mL (≈ 151 µM). It also gave an MIC (Campylobacter jejuni [20]) of 64 µg/mL (≈ 151 µM), an MIC (Campylobacter jejuni [21]) of 128 µg/mL (≈ 302 µM) and an MIC (Campylobacter jejuni [22]) of 32 µg/mL (≈ 75.4 µM). For the same molecule, the MIC (Campylobacter jejuni [23]) was 64 µg/mL (≈ 151 µM), the MIC (Campylobacter coli [24]) was 64 µg/mL (≈ 151 µM) and the MIC (Campylobacter jejuni [25]) was 64 µg/mL (≈ 151 µM). For the same molecule, the MIC (Campylobacter jejuni [26]) was 128 µg/mL (≈ 302 µM).

Work on CC1(C)S[C@@H]2[C@H](NC(=O)C(C(=O)O)c3ccccc3)C(=O)N2[C@H]1C(=O)O (some centres undefined) [CARBENICILLIN] yielded an MIC50 (Campylobacter coli [1]) of 128 µg/mL (≈ 338 µM), an MIC90 (Campylobacter coli [1]) of 256 µg/mL (≈ 677 µM) and an MIC (Campylobacter jejuni [2]) of 8 µg/mL (≈ 21.1 µM). It also gave an MIC50 (Campylobacter jejuni [3]) of 128 µg/mL (≈ 338 µM), an MIC90 (Campylobacter jejuni [3]) of 256 µg/mL (≈ 677 µM) and an MIC (Campylobacter jejuni [4]) of 8 µg/mL (≈ 21.1 µM). The MIC (Campylobacter jejuni [5]) was 4 µg/mL (≈ 10.6 µM), the MIC (Campylobacter jejuni [6]) was 256 µg/mL (≈ 677 µM) and the MIC (Campylobacter jejuni [7]) was 32 µg/mL (≈ 84.6 µM). The MIC (Campylobacter jejuni [8]) was 256 µg/mL (≈ 677 µM), the MIC (Campylobacter jejuni [9]) was < 16 µg/mL and the MIC (Campylobacter jejuni [10]) was 256 µg/mL (≈ 677 µM). The MIC (Campylobacter jejuni [11]) was 128 µg/mL (≈ 338 µM), the MIC (Campylobacter jejuni [12]) was 256 µg/mL (≈ 677 µM) and the MIC (Campylobacter jejuni [13]) was 256 µg/mL (≈ 677 µM). It also gave an MIC (Campylobacter jejuni [14]) of 64 µg/mL (≈ 169 µM), an MIC (Campylobacter jejuni [15]) of 128 µg/mL (≈ 338 µM) and an MIC (Campylobacter jejuni [16]) of 128 µg/mL (≈ 338 µM). The MIC (Campylobacter coli [17]) was 32 µg/mL (≈ 84.6 µM), the MIC (Campylobacter jejuni [18]) was 128 µg/mL (≈ 338 µM) and the MIC (Campylobacter coli [19]) was 256 µg/mL (≈ 677 µM). The MIC (Campylobacter jejuni [20]) was < 16 µg/mL, the MIC (Campylobacter jejuni [21]) was > 256 µg/mL and the MIC (Campylobacter jejuni [22]) was 16 µg/mL (≈ 42.3 µM). For the same molecule, the MIC (Campylobacter jejuni [23]) was 64 µg/mL (≈ 169 µM), the MIC (Campylobacter coli [24]) was 128 µg/mL (≈ 338 µM) and the MIC (Campylobacter jejuni [25]) was > 256 µg/mL. For the same molecule, the MIC (Campylobacter jejuni [26]) was 16 µg/mL (≈ 42.3 µM).

C[C@@H](O)[C@H]1C(=O)N2C(C(=O)O)=C(S[C@@H]3CN[C@H](C(=O)N(C)C)C3)[C@H](C)[C@H]12 [MEROPENEM] gave an MIC50 (Campylobacter coli [1]) of 0.12 µg/mL (≈ 0.313 µM), an MIC90 (Campylobacter coli [1]) of 0.12 µg/mL (≈ 0.313 µM) and an MIC (Campylobacter jejuni [2]) of 0.015 µg/mL (≈ 0.0391 µM). The MIC50 (Campylobacter jejuni [3]) was 0.015 µg/mL (≈ 0.0391 µM), the MIC90 (Campylobacter jejuni [3]) was 0.12 µg/mL (≈ 0.313 µM) and the MIC (Campylobacter jejuni [4]) was < 0.015 µg/mL. For the same molecule, the MIC (Campylobacter jejuni [5]) was 0.008 µg/mL (≈ 0.0209 µM), the MIC (Campylobacter jejuni [6]) was 0.5 µg/mL (≈ 1.3 µM) and the MIC (Campylobacter jejuni [7]) was 0.015 µg/mL (≈ 0.0391 µM). It also gave an MIC (Campylobacter jejuni [8]) of 0.25 µg/mL (≈ 0.652 µM), an MIC (Campylobacter jejuni [9]) of 0.03 µg/mL (≈ 0.0782 µM) and an MIC (Campylobacter jejuni [10]) of 0.03 µg/mL (≈ 0.0782 µM). The MIC (Campylobacter jejuni [11]) was 0.12 µg/mL (≈ 0.313 µM), the MIC (Campylobacter jejuni [12]) was 0.12 µg/mL (≈ 0.313 µM) and the MIC (Campylobacter jejuni [13]) was 0.015 µg/mL (≈ 0.0391 µM). It also gave an MIC (Campylobacter jejuni [14]) of 0.008 µg/mL (≈ 0.0209 µM), an MIC (Campylobacter jejuni [15]) of 0.008 µg/mL (≈ 0.0209 µM) and an MIC (Campylobacter jejuni [16]) of 0.015 µg/mL (≈ 0.0391 µM). It also gave an MIC (Campylobacter coli [17]) of 0.03 µg/mL (≈ 0.0782 µM), an MIC (Campylobacter jejuni [18]) of 0.12 µg/mL (≈ 0.313 µM) and an MIC (Campylobacter coli [19]) of 0.12 µg/mL (≈ 0.313 µM). For the same molecule, the MIC (Campylobacter jejuni [20]) was 0.015 µg/mL (≈ 0.0391 µM), the MIC (Campylobacter jejuni [21]) was 0.03 µg/mL (≈ 0.0782 µM) and the MIC (Campylobacter jejuni [22]) was 0.08 µg/mL (≈ 0.209 µM). The MIC (Campylobacter jejuni [23]) was 0.015 µg/mL (≈ 0.0391 µM), the MIC (Campylobacter coli [24]) was 0.06 µg/mL (≈ 0.156 µM) and the MIC (Campylobacter jejuni [25]) was 0.06 µg/mL (≈ 0.156 µM). It also gave an MIC (Campylobacter jejuni [26]) of 0.03 µg/mL (≈ 0.0782 µM).
